Reference: ChEMBL document CHEMBL1144065, “Synthesis of furanonaphthoquinones with hydroxyamino side chains” (J Nat Prod, 1999)

Columns and labels:
[1] = tested on: Vero; test: Cytotoxicity against african green monkey Vero cells; format: cell-based; details: Chlorocebus sabaeus
[2] = tested on: Saccharomyces cerevisiae; test: Growth inhibition of Yeast expressing rad52 mutant by yeast bioassay; format: functional
Procedure, shortened: (§1)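 Agar diffusion assay: 100 µL wells cut in an agar layer overlaid with the repair-deficient yeast strain (∆rad52, or ∆rad52∆top1). IC12 in µg/mL is the concentration giving a 12 mm inhibition zone around the well.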

[3] = Cytotoxicity against rat H4IIE cells by XTT assay; format: functional, cell-based
Procedure, shortened: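 H4IIE rat hepatoma cells in culture; growth read out with the XTT protocol. IC50 in µM is the concentration giving 50% growth inhibition. Active compounds were run in two separate assays, and both values are reported.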

[4] = tested on: Saccharomyces cerevisiae; test: Growth inhibition of Yeast expressing rad52.top1 mutant by yeast bioassay; format: functional; procedure, shortened: as §1

Row | SMILES | IC50 [1] [µM] | IC12 [2] [µg/mL] | IC50 [3] [µM] | IC12 [4] [µg/mL]
1 | CC(O)c1cc2c(o1)C(=O)c1ccccc1C2=O (configuration not stated) | 15.3 | 14 | – | –
2 | CC(CO)(CO)NCc1cc2c(o1)C(=O)c1ccccc1C2=O | – | > 500 | 2 | 240
3 | O=Cc1cc2c(o1)C(=O)c1ccccc1C2=O | – | 160 | 2 | 44
4 | O=C1c2ccccc2C(=O)c2oc(CNC(CO)(CO)CO)cc21 | – | > 500 | > 20 | > 250
5 | O=C1c2ccccc2C(=O)c2oc(CNCC(O)CO)cc21 (configuration not stated) | – | > 500 | 2 | 220
6 | CC(C)(CO)NCc1cc2c(o1)C(=O)c1ccccc1C2=O | – | > 500 | 4 | 210
7 | COc1cc(OC)c2c(c1)C(=O)c1occc1C2=O | – | > 8000 | 5 | 125
8 | COc1ccc2cn(C(C)(CO)CO)c3c2c1C(=O)c1ccoc1-3 | – | > 500 | > 20 | > 500
9 | CCC(CO)(CO)NCc1cc2c(o1)C(=O)c1ccccc1C2=O | – | > 500 | 5 | > 500
10 | COc1cccc2c1C(=O)c1ccoc1C2=O | – | 152 | 7 | 44
11 | O=C1c2ccccc2C(=O)c2occc21 | – | 83 | 5 | 17
